From PubChem
EBNA-1 inh: blocks EBNA-1 binding to DNA. EBNA-1 DNA binding, fluorescence polarization. inhibition, % at 14.8 µM. actives 0.34% (n = 300,000). AID 1950; in the data active = inhibition above about 28%
PP1 inh: blocks human PP1-alpha phosphatase, a PP5 counter-screen; inhibition, % at 6.7 µM; P62136; AID 2235; purified PP1alpha, OMFP fluorescence; actives 0.9% (n = 320,000);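 active = inhibition above the mean inhibition of all tested compounds plus 3 SD, computed separately for each screening campaign, cut at about 15% in these data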
Target sequence (P62136 whole entry, looked up): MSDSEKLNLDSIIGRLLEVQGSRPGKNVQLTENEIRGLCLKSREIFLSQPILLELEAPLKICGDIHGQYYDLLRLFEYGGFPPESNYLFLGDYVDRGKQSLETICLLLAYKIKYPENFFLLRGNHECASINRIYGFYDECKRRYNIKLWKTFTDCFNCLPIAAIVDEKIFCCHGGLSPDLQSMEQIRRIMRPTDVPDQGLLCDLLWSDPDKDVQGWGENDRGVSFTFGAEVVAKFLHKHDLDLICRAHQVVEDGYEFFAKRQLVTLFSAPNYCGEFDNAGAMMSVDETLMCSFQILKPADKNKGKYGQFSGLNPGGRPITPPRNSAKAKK
HCV core dimer: blocks dimerization of HCV core protein; TR-FRET GST/Flag-core106 dimerization, 1536-well; inhibition, % at 5 µM; actives 0.33% (n = 300,000);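 active = inhibition above the mean of all tested compounds plus 3 SD, set per screening campaign, cut at about 45% in these data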
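Assay system: tagged HCV core106 pair (GST and Flag); medium: KF-containing HEPES buffer, pH 7.45, DTT, CHAPS, BSA; also added: Eu donor and XL665 acceptor anti-tag antibodies; dosing: 5 µM single dose; timing: compound-protein-antibody incubation 4 h at 22.5 °C; signal: TR-FRET 671 and 617 nm emission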
ZTA counter: ZTA (EBV) inhibition in EBNA-1 counter-screen; P03206; ZTA-DNA binding, fluorescence polarization; inhibition, % at 11 µM; actives 0.15% (n = 320,000); AID 2234; in the data active = inhibition above about 33%
NS3 helicase inh: HCV NS3 helicase inhibition; AID 1800; actives 0.56% (n = 290,000); inhibition, % at 10.9 µM; NS3 helicase DNA unwinding, Cy5 molecular beacon fluorescence;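 active = inhibition above the mean of all tested compounds plus 3 SD, set per campaign, cut at about 35% in these data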
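Compound dosing – single dose, 10.9 µM nominal final, DMSO 0.8% final · System – NS3 helicase fragment of HCV · Buffer or medium – MOPS pH 6.5, MgCl2, DTT, Tween20, BSA · Signal – Cy5 beacon fluorescence read at start and 1 h · Also added – annealed dual-labelled DNA beacon duplex, ATP-started · Schedule – 1 h at 25 °C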
NS3 helicase cf: HCV NS3 helicase inhibition, confirmation assay | inhibition, % at 10.9 µM | NS3 helicase DNA unwinding, Cy5 molecular beacon fluorescence | actives 31% (n = 1,600) | shares compounds with NS3 helicase inh;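 active = inhibition above the mean of all tested compounds plus 3 SD, cutoff set per campaign, cut at about 36% in these data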
FID counter trip: intercalator displacement, NS3 helicase counter-screen | shares compounds with NS3 helicase inh | DNA fluorescent intercalator displacement, fluorescence | inhibition, % at 7.9 µM | actives 4% (n = 1,600) | AID 1945; in the data active = inhibition above about 37%;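 note: higher means more displacement of ethidium bromide from the DNA hairpin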
DNA FID DR: DNA intercalator displacement in dose response | shares compounds with NS3 helicase inh | fluorescent intercalator displacement from DNA, fluorescence | IC50, µM | 120 tested, under 10 active | AID 2172; call rule not given here
Large screens that a line does not name were inactive (follow-up assays come after a bar, where shown). Compounds with a hit are over-represented: about 1.9% of the library has one in this group of screens.

CC(=O)C1=C(O)C(=O)N(Cc2ccccc2)C1c1ccc(Br)cc1 (stereo not given)	NS3 helicase inh 41 | NS3 helicase cf inactive | FID counter trip inactive
O=C(Nc1cccc(-n2cnnn2)c1)c1ccccc1Br	NS3 helicase inh 53 | NS3 helicase cf inactive | FID counter trip inactive
CC1(C)Oc2ccc3ccc(=O)oc3c2/C(=C/NNC(N)=S)C1=O	NS3 helicase inh 51 | NS3 helicase cf inactive | FID counter trip inactive
Cc1ccc(-c2csc(N/N=C/c3ccco3)n2)c(C)c1	NS3 helicase inh 40 | NS3 helicase cf inactive | FID counter trip inactive
CN(C)c1ccc(N2C(=NC(=O)CCC3CCCC3)SC3CS(=O)(=O)CC32)cc1 (stereo not given)	none
CC(Sc1ccccc1)C(=O)NCCc1ccccc1 (stereo not given)	none
Cc1cccc(C)c1NC(=O)COC(=O)C1Cc2ccccc2CN1C(=O)c1ccccc1 (stereo not given)	none
OC(CNC1Cc2ccccc2C1)COc1ccc(F)cc1 (stereo not given)	NS3 helicase inh 37 | NS3 helicase cf inactive | FID counter trip inactive
Cc1cc(/C=C2\SC(=S)NC2=O)c(C)n1C1CC1	NS3 helicase inh 76 | NS3 helicase cf 36 | FID counter trip inactive
C#CCOCCOCCOCCNc1nc(N2CCN(C(=O)CCCCCCCCCCNC(=O)Cn3cc(C[C@@H](C)O)nn3)CC2)nc(N2CCN(C(=O)CCCCCCCCCCNC(=O)[C@H](CO)n3cc(CCCSC)nn3)CC2)n1	none (no result: NS3 helicase inh)
COc1cc(/C=C(/NC(C)=O)C(=O)O)cc(Cl)c1OCc1ccc(Br)cc1	none
CCn1c(=O)c(C(=O)NNC(=O)c2ccccc2F)c(O)c2ccccc21	none
O=c1nc2s/c(=C\c3ccco3)c(=O)n2nc1Cc1ccc(F)cc1	NS3 helicase inh 47 | NS3 helicase cf inactive | FID counter trip inactive
Cc1ccc(Nc2cccccc2=O)cc1	NS3 helicase inh 45 | NS3 helicase cf inactive | FID counter trip inactive
Cc1occc1-c1nnc(SCC(=O)c2ccc(F)cc2)n1Cc1ccco1	none
CN(C)C(=O)COc1ccc2c3c(c(=O)oc2c1)CCCC3	none
Nc1nnc(-c2ccco2)s1	none
CCOC(=O)c1cnc(-c2ccccc2)nc1N1CCOCC1	NS3 helicase inh 49 | NS3 helicase cf inactive | FID counter trip inactive
O=C(COC(=O)c1ccc(CNS(=O)(=O)c2ccc(F)c(Cl)c2)cc1)NC1CCCCCCC1	none
CCOC(=O)c1[nH]c(CN2CCN(c3ccc(OC)cc3)CC2)c(C(=O)OCC)c1C	none
COc1cccc(C2C3=C(N=c4s/c(=C\c5cccc(O)c5)c(=O)n42)c2ccccc2CC3)c1OC (stereo not given)	none
CCOc1ccc(N2C(=O)C3Sc4[nH]c(=O)sc4C(/C=C/c4ccccc4)C3C2=O)cc1 (stereo not given)	NS3 helicase inh 37 | NS3 helicase cf 62 | FID counter trip inactive | DNA FID DR inactive
CC1=NN(C(N)=S)C(=O)C1N=Nc1ccc(C)c(Br)c1 (stereo not given)	NS3 helicase inh 40 | NS3 helicase cf inactive | FID counter trip inactive
CCOc1ccc2[nH]c(=O)c(CN(Cc3nnnn3Cc3ccco3)C3CCCCC3)cc2c1	NS3 helicase inh 65 | NS3 helicase cf inactive | FID counter trip inactive
O=C(O)c1ccc(-n2cccc2/C=C2/NC(=O)N(c3cccc(Cl)c3)C2=O)cc1	NS3 helicase inh 41 (no result: EBNA-1 inh, PP1 inh, HCV core dimer, ZTA counter) | NS3 helicase cf 70 | FID counter trip inactive | DNA FID DR inactive
CC(=O)N(C)c1ccc(N=Cc2c(O)ccc3ccccc23)cc1	NS3 helicase inh 36 | NS3 helicase cf inactive | FID counter trip inactive
O=C(CSc1nc2cc([N+](=O)[O-])ccc2n1-c1ccccc1)NCc1ccc2c(c1)OCO2	NS3 helicase inh 40 | NS3 helicase cf inactive | FID counter trip inactive
CC(Sc1ccccc1)C(=O)N1CCN(S(=O)(=O)c2ccc(Cl)cc2)CC1 (stereo not given)	none
Cc1ccc(NC(=O)CSc2sc3c(O)cc(=O)[nH]c3c2C#N)c(F)c1	NS3 helicase inh 36 | NS3 helicase cf inactive | FID counter trip inactive
CCOc1ccc(N2C(=O)CC(N3CCN(c4ccc([N+](=O)[O-])cc4)CC3)C2=O)cc1 (stereo not given)	NS3 helicase inh 47 | NS3 helicase cf inactive | FID counter trip inactive
Cn1c(=O)c(C(=O)NNC(=O)c2ccc(Br)cc2)c(O)c2ccccc21	none
